Where two headings read alike, the source gives them in different places.
How the values were obtained:
Renal function = assay type: in vivo, human; details: follow-up after DPP-4 inhibitor treatment, mean±SD; for Follow-up eGFR: MDRD equation
In short: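 Fasting early-morning antecubital venous blood was taken from renal allograft recipients receiving a DPP-4 inhibitor. Creatinine was measured by the Jaffe method. eGFR was calculated with the Modification of Diet in Renal Disease study equation. Values are reported as mean±SD and were compared across inhibitor groups by one-way ANOVA with Scheffe post hoc tests.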

hemoglobin A1c (HbA1c) = assay type: in vivo, human; details: mean±SD; for After treatment HbA1c: after 3 months of treatment, kidney transplant patients with diabetes; for Difference of HbA1c (ΔHbA1c): change from baseline to 3 months of treatment
In short: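 Renal allograft recipients with diabetes, all on cyclosporine-based triple maintenance therapy, started a DPP-4 inhibitor after transplant, at full or renally adjusted reduced dose (50 mg once daily). HbA1c was measured by immunoturbidimetry on an automated analyser and reported as NGSP %. Values at baseline and after 3 months of treatment were compared by paired t test; mean±SD.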

[1] = cited from earlier work

N#C[C@@H]1CCCN1C(=O)CNC12CC3CC(CC(O)(C3)C1)C2 [Vildagliptin, vildagliptin]
Follow-up eGFR (Renal function): 58.21±17.76 mL/min/1.73 m^2 | Follow-up creatinine (Renal function): 1.41 ± 0.95 mg/dL | After treatment HbA1c (hemoglobin A1c (HbA1c)): 7.08±1.81% | Difference of HbA1c (ΔHbA1c) (hemoglobin A1c (HbA1c)): -0.38±1.03% | Difference of HbA1c (ΔHbA1c) (hemoglobin A1c (HbA1c); listed as vildagliptin): –0.38%±1.03%

N[C@@H](CC(=O)N1CCn2c(nnc2C(F)(F)F)C1)Cc1cc(F)c(F)cc1F [Sitagliptin, sitagliptin]
Eliminated in an unchanged form in the urine [1]: 79% | Follow-up eGFR (Renal function): 61.03±16.50 mL/min/1.73 m^2 | Follow-up creatinine (Renal function): 1.22 ± 0.82 mg/dL | After treatment HbA1c (hemoglobin A1c (HbA1c)): 7.18±1.21% | Difference of HbA1c (ΔHbA1c) (hemoglobin A1c (HbA1c)): -0.53±0.95% | Difference of HbA1c (ΔHbA1c) (hemoglobin A1c (HbA1c); listed as sitagliptin): –0.53%±0.95%

CC#CCn1c(N2CCC[C@@H](N)C2)nc2c1c(=O)n(Cc1nc(C)c3ccccc3n1)c(=O)n2C [Linagliptin, linagliptin]
Eliminated in an unchanged form via the feces [1]: 84.7% | Renal excretion, share of elimination [1]: 5.4% | Follow-up eGFR (Renal function): 62.82±18.74 mL/min/1.73 m^2 | Follow-up creatinine (Renal function): 1.25 ± 0.42 mg/dL | After treatment HbA1c (hemoglobin A1c (HbA1c)): 6.79±0.63% | Difference of HbA1c (ΔHbA1c) (hemoglobin A1c (HbA1c)): -1.40±1.34%
